Like-named read-outs stand apart in the source and are kept apart here.
Tests used:
[1] = tested on: K562; experiment: NucView caspase 3 activity assay by flow cytometry; format: cell-based, human; settings: for EC50: Homo sapiens, K562, 24 h, read-out: AP50 (50% induction of apoptosis), Caspase 3 activity assay (C3); for The lowest dose of polyphenols at which there was a significant induction of apoptosis compared to the vehicle control: K562, caspase 3 activity, 24 h, p<0.05
In short: (§1)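 Seeded at 0.5 x 10⁶ cells/well and treated 24 h, with series of 0–50 or 0–250 µM depending on compound. Normalized to vehicle (0% apoptosis). Mean ± STD, three independent experiments in triplicate. One-way ANOVA/Tukey, p<0.05. AP50 = concentration giving 50% apoptotic cells.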

[2] = tested on: MOLT-3; experiment: CellTiter-Glo luminescent cell viability assay; format: cell-based, human; settings: MOLT-3, 24 h, doses 0, 2, 10, 50, 250, 500 µM, p<0.05
In short: (§2)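 Cells grown in RPMI 1640 with 10% FBS, 1.5 mM L-glutamine and penicillin/streptomycin at 37 °C, 5% CO2. Seeded at 2.5 x 10³ cells/well and exposed 24 h to ethanol-dissolved test compound (0, 2, 10, 50, 250, 500 µM) with 0.1% ethanol vehicle. ATP luminescence normalized to vehicle (100%). IC50 taken from linear regression. Lowest significant dose set by one-way ANOVA/Tukey, p<0.05. Triplicates, three independent experiments.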

[3] = tested on: lymphoid cell lines; experiment: Apoptosis; format: cell-based; settings: Homo sapiens
[4] = tested on: THP-1; experiment: NucView caspase 3 activity assay by flow cytometry; format: cell-based, human; settings: for EC50: Homo sapiens, THP-1, 24 h, read-out: AP50 (50% induction of apoptosis), Caspase 3 activity assay (C3); for The lowest dose of polyphenols at which there was a significant induction of apoptosis compared to the vehicle control: THP-1, caspase 3 activity, 24 h, p<0.05
In short: as §1

[5] = tested on: U937; experiment: Cell cycle analysis, propidium iodide flow cytometry; format: cell-based, human; settings: U937, IC50 dose, 24 h; vehicle control G0/G1 = 44.03%
In short: (§3)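 Seeded at 0.5 x 10^6 cells per well in 12-well plates and treated 24 h at the IC50 concentration of each test compound from CellTiter-Glo. Cells were pelleted (400 g, 5 min), PBS-washed and fixed in 80% ethanol overnight at -20 °C. Staining used 50 µg/mL PI plus RNase overnight at 4 °C.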

[6] = tested on: MOLT-3; experiment: as above; format: cell-based, human; settings: MOLT-3, IC50 dose, 24 h
In short: as §3

[7] = tested on: MOLT-3; experiment: NucView caspase 3 activity assay by flow cytometry; format: cell-based, human; settings: for EC50: Homo sapiens, MOLT-3, 24 h, read-out: AP50 (50% induction of apoptosis), Caspase 3 activity assay (C3); for The lowest dose of polyphenols at which there was a significant induction of apoptosis compared to the vehicle control: MOLT-3, caspase 3 activity, 24 h, p<0.05
In short: as §1

[8] = tested on: myeloid cell lines; experiment: Apoptosis; format: cell-based; settings: Homo sapiens, 24 h, read-out: AP50 values (range in myeloid cell lines)
[9] = tested on: myeloid cell lines; experiment: CellTiter-Glo assay, summary over myeloid lines; format: cell-based; settings: Homo sapiens, 24 h, read-out: IC50 (range in myeloid cell lines)
In short: (§4)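 Cells plated at 2.5 x 10^3 per well in complete RPMI 1640 (10% FBS, 37 °C, 5% CO2). Test compounds dissolved in ethanol and dosed at 2–500 µM for 24 h; vehicle control was 0.1% (v/v) ethanol. Viability was read as ATP luminescence, normalised to vehicle (100%). IC50 was taken from linear regression of each curve. Triplicates, three independent experiments.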

[10] = tested on: JURKAT; experiment: Cell cycle analysis, propidium iodide flow cytometry; format: cell-based, human; settings: IC50 dose, 24 h, p<0.05
In short: as §3

[11] = tested on: human cervical cancer cells (HeLa); settings: cited from earlier work
[12] = tested on: all leukemia cell lines; experiment: CellTiter-Glo assay, summary over the leukemia panel; format: cell-based, human; settings: Homo sapiens, 24 h, read-out: IC50 values (range over leukemia cell lines)
In short: as §4

[13] = tested on: CCRF-CEM; experiment: Hoechst 33342 nuclear morphological analysis of apoptosis; format: cell-based; settings: Homo sapiens, 24 h, read-out: AP50 (50% induction of apoptosis), Hoechst 33342 staining (Hoe)
In short: (§5)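 Seeded at 0.5 x 10⁶ cells/well in 12-well plates and treated 24 h. Cells were pelleted (400 g, 5 min, 4 °C), washed in PBS, fixed in 4% paraformaldehyde, cytospun, air-dried, then stained with 10 μg/ml Hoechst 33342 for 10 min in the dark. Fluorescence microscopy: 200 cells counted, scored by condensed/intense nuclei, shrinkage, blebbing and apoptotic bodies. % apoptotic nuclei calculated. AP50 = concentration giving 50% apoptotic cells.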

[14] = tested on: JURKAT; experiment: NucView caspase 3 activity assay by flow cytometry; format: cell-based, human; settings: 24 h; for EC50: Homo sapiens, Jurkat, read-out: AP50 (50% induction of apoptosis), Caspase 3 activity assay (C3); for The lowest dose of polyphenols at which there was a significant induction of apoptosis compared to the vehicle control: JURKAT, caspase 3 activity, p<0.05
In short: as §1

[15] = tested on: all leukemia cell lines; experiment: Apoptosis; format: cell-based, human; settings: Homo sapiens, 24 h, read-out: AP50 values (range over leukemia cell lines)
[16] = tested on: lymphoid cell lines; experiment: CellTiter-Glo assay, summary over lymphoid lines; format: cell-based; settings: Homo sapiens, 24 h, read-out: IC50 (range in lymphoid cell lines)
In short: as §4

[17] = tested on: colorectal cancer cells (SW480, HT-29 and Caco-2); settings: SW480, HT-29 and Caco-2, 24 h treatments; cited from earlier work
[18] = tested on: JURKAT; experiment: Hoechst 33342 nuclear morphological analysis of apoptosis; format: cell-based; settings: Homo sapiens, 24 h, read-out: AP50 (50% induction of apoptosis), Hoechst 33342 staining (Hoe)
In short: as §5

[19] = tested on: U937; experiment: CellTiter-Glo luminescent cell viability assay; format: cell-based, human; settings: U937, 24 h, doses 0, 2, 10, 50, 250, 500 µM, p<0.05
In short: as §2

[20] = tested on: CCRF-CEM; experiment: CellTiter-Glo luminescent cell viability assay; format: cell-based, human; settings: 24 h, doses 0, 2, 10, 50, 250, 500 µM, p<0.05
In short: as §2

[21] = tested on: K562; experiment: Cell cycle analysis, propidium iodide flow cytometry; format: cell-based, human; settings: K562, IC50 dose, 24 h
In short: as §3

[22] = tested on: HL60; experiment: CellTiter-Glo luminescent cell viability assay; format: cell-based, human; settings: HL60, 24 h, doses 0, 2, 10, 50, 250, 500 µM, p<0.05
In short: as §2

[23] = tested on: lung cancer cell lines (A549 and CH27); settings: 24 h; cited from earlier work
[24] = tested on: lung (A549) and leukemia (HL-60) cell lines; settings: 24 h; cited from earlier work

SMILES	EC50 [1] [µM]	The lowest dose of polyphenols at which there was a significant induction of apoptosis compared to the vehicle control [1] [µM]	The lowest dose of polyphenols at which there was a significant inhibition of cell proliferation compared to the vehicle control [2] [µM]	EC50 [4] [µM]	The lowest dose of polyphenols at which there was a significant induction of apoptosis compared to the vehicle control [4] [µM]	Percentage of cells in G0/G1 phase of cell cycle (significant accumulation) [5]	EC50 [7] [µM]	The lowest dose of polyphenols at which there was a significant induction of apoptosis compared to the vehicle control [7] [µM]	Phase of cell cycle accumulation [10]	IC50 [12] [µM]	EC50 [13] [µM]	EC50 [14] [µM]	The lowest dose of polyphenols at which there was a significant induction of apoptosis compared to the vehicle control [14] [µM]	EC50 [18] [µM]	The lowest dose of polyphenols at which there was a significant inhibition of cell proliferation compared to the vehicle control [19] [µM]	The lowest dose of polyphenols at which there was a significant inhibition of cell proliferation compared to the vehicle control [20] [µM]	The lowest dose of polyphenols at which there was a significant inhibition of cell proliferation compared to the vehicle control [22] [µM]	other results
O=c1cc(-c2ccc(O)cc2)oc2cc(O)cc(O)c12 [Apigenin]	150	10	50	110	10	G0/G1 =59%	50	50	S-phase	100 to 500	100	35	50	90	10	10	10	EC50 ([3]; 24 h, read-out: AP50 values (range in lymphoid cell lines)): 35 to 130 µM; Percentage of cells in S phase of cell cycle (significant accumulation) ([6]; vehicle control S = 24.8%): S =35%; EC50 [8]: 84 to 235 µM; IC50 [9]: 100 to 500 µM; IC50 [11]: 36 µM; EC50 [15]: 35 to 150 µM; IC50 [16]: 140 to 195 µM; IC50 [17]: 70 µM; Percentage of cells in S phase of cell cycle (significant accumulation) ([21]; vehicle control S = 32.06%): S =50.2%
C(=C\c1ccccc1)/c1ccccc1 [Trans-Stilbene, Trans-stilbene]	> 500	50	50	> 500	250	G0/G1 =62%	350	50	S-phase	109 to 500	200	250	50	310	50	50	50	IC50 [23]: 25 to 98 µM; EC50 ([3]; read-out: AP50 values in three lymphoid cell lines): 40 to 460 µM; Percentage of cells in G0/G1 phase of cell cycle (significant accumulation) ([6]; vehicle control G0/G1 = 64.5%): G0/G1 = 69%; IC50 [24]: 6.25 µM; Percentage of cells in G2/M phase of cell cycle (significant accumulation) ([21]; vehicle control G2/M = 13.6%): G2/M =24.5%

Reference: publication PMC3873039 (Anti-Cancer Agents in Medicinal Chemistry, 2013)
